Results reported in ChEMBL document CHEMBL5724801, “EUbOPEN Chemogenomics Library - Multiplex” (2024).
Several values for one entry are separate records, joined by “and”; a condition that tells them apart may be missing. Equal entries are not always repeated.

Test system: HEK-293T
Test: Multiplex assay against HEK293T
Format: toxicity, cell-based
Details: human
Summary of the method: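 Live cells were stained at seeding with Hoechst33342, BioTracker Green Microtubule Cytoskeleton Dye, MitoTracker Red and Annexin V Alexa Fluor 680. Following compound addition, they were imaged on a CQ1 microscope at 37°C and 5% CO2 and gated by CellPathfinder machine learning into Hoechst high-intensity objects or normal cells, with normal cells split into healthy, pyknosed or fragmented nuclei and pyknosed cells into mitotic or apoptotic. Tubulin, mitochondrial-mass and membrane-permeability phenotypes are per cents of healthy-nucleus cells.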

[1] = 12 h, 1 µM, compound concentration 1 uM
[2] = 12 h, 10 µM, compound concentration 10 uM
[3] = 24 h, 1 µM, compound concentration 1 uM
[4] = 24 h, 10 µM, compound concentration 10 uM
[5] = 48 h, 1 µM, compound concentration 1 uM
[6] = 48 h, 10 µM, compound concentration 10 uM

## COc1ccc(CC(=O)NC(N/C(=N/C#N)Nc2cccc3ncccc23)C(C)(C)C)cc1OC (stereo unspecified)
[1]
  Population Apoptotic (%): 11.97% and 9.68%
  Population Fragmented Nuclei (%): 1.67% and 3.75%
  Population Hoechst High Intensity Objects (%): 0%
  Population Membrane Permeable-Phenotype (%): 0.47% and 3.33%
  Population Mitochondria Different-Phenotype (%): 42.45% and 26.67%
  Population Mitotic Cells (%): 88.03% and 90.32%
  Population Normal (%): 100%
  Population Pyknosed Nuclei (%): 39.44% and 77.5%
  Total Cell Count: 360 and 160
[2]
  Population Apoptotic (%): 8.97% and 14.85%
  Population Fragmented Nuclei (%): 3.73% and 3.91%
  Population Healthy Nuclei (%): 51.24% and 17.19%
  Population Hoechst High Intensity Objects (%): 0.31% and 0%
  Population Membrane Permeable-Phenotype (%): 0.61% and 9.09%
  Population Mitochondria Different-Phenotype (%): 26.67% and 22.73%
  Population Mitotic Cells (%): 91.03% and 85.15%
  Population Normal (%): 99.69% and 100%
  Population Pyknosed Nuclei (%): 45.03% and 78.91%
  Total Cell Count: 323 and 128
[3]
  Population Apoptotic (%): 11.48% and 16.07%
  Population Fragmented Nuclei (%): 1.83% and 3.87%
  Population Healthy Nuclei (%): 75.87% and 34.25%
  Population Hoechst High Intensity Objects (%): 0.36% and 0%
  Population Membrane Permeable-Phenotype (%): 1.45% and 0%
  Population Mitochondria Different-Phenotype (%): 14.46% and 11.29%
  Population Mitotic Cells (%): 88.52% and 83.93%
  Population Normal (%): 99.64% and 100%
  Population Pyknosed Nuclei (%): 22.3% and 61.88%
  Population Tubulin-Different-Phenotype (%): 13.49% and 12.9%
[4]
  Population Apoptotic (%): 21.15% and 27.45%
  Population Fragmented Nuclei (%): 2.03% and 2.01%
  Population Healthy Nuclei (%): 74.55% and 29.53%
  Population Hoechst High Intensity Objects (%): 0.22% and 0%
  Population Membrane Permeable-Phenotype (%): 0.91% and 2.27%
  Population Mitochondria Different-Phenotype (%): 18.73% and 22.73%
  Population Mitotic Cells (%): 78.85% and 72.55%
  Population Normal (%): 99.78% and 100%
  Population Pyknosed Nuclei (%): 23.42% and 68.46%
  Population Tubulin-Different-Phenotype (%): 20.54% and 18.18%
  Total Cell Count: 445 and 149
[5]
  Population Apoptotic (%): 8.22% and 21.13%
  Population Fragmented Nuclei (%): 2.43% and 3.09%
  Population Healthy Nuclei (%): 87.12% and 60.31%
  Population Hoechst High Intensity Objects (%): 0.07% and 0%
  Population Membrane Permeable-Phenotype (%): 5.75% and 0%
  Population Mitochondria Different-Phenotype (%): 13.8% and 32.48%
  Population Mitotic Cells (%): 91.78% and 78.87%
  Population Normal (%): 99.93% and 100%
[6]
  Population Fragmented Nuclei (%): 2.78% and 2.07%
  Population Healthy Nuclei (%): 86.6% and 61.14%
  Population Hoechst High Intensity Objects (%): 0.1% and 0%
  Population Membrane Permeable-Phenotype (%): 4.76% and 3.39%
  Population Mitochondria Different-Phenotype (%): 22.86% and 38.98%
  Population Mitotic Cells (%): 93.2% and 77.46%
  Population Normal (%): 99.9% and 100%

## COC(c1ccccc1)(c1ccccc1)[C@H](Oc1nc(C)cc(C)n1)C(=O)O [AMBRISENTAN]
[1]
  Population Apoptotic (%): 38%
  Population Fragmented Nuclei (%): 7%
  Population Healthy Nuclei (%): 75% and 81%
  Population Hoechst High Intensity Objects (%): 6% and 11%
  Population Membrane Permeable-Phenotype (%): 0%
  Population Mitochondria Different-Phenotype (%): 53% and 63%
  Population Mitotic Cells (%): 61%
  Population Normal (%): 93% and 88%
  Population Pyknosed Nuclei (%): 16% and 10%
  Population Tubulin-Different-Phenotype (%): 30% and 23%
  Total Cell Count: 249 and 326
[2]
  Population Apoptotic (%): 33% and 56%
  Population Fragmented Nuclei (%): 8% and 5%
  Population Healthy Nuclei (%): 76% and 80%
  Population Hoechst High Intensity Objects (%): 6% and 13%
  Population Membrane Permeable-Phenotype (%): 0%
  Population Mitochondria Different-Phenotype (%): 47% and 57%
  Population Mitotic Cells (%): 66% and 43%
  Population Normal (%): 93% and 86%
  Population Pyknosed Nuclei (%): 15% and 14%
  Population Tubulin-Different-Phenotype (%): 23% and 18%
  Total Cell Count: 383 and 262
[3]
  Population Apoptotic (%): 37% and 43%
  Population Fragmented Nuclei (%): 9%
  Population Healthy Nuclei (%): 76% and 82%
  Population Hoechst High Intensity Objects (%): 4% and 7%
  Population Membrane Permeable-Phenotype (%): 1% and 0%
  Population Mitochondria Different-Phenotype (%): 30% and 39%
  Population Mitotic Cells (%): 62% and 56%
  Population Normal (%): 95% and 92%
  Population Pyknosed Nuclei (%): 14% and 8%
  Population Tubulin-Different-Phenotype (%): 19% and 16%
  Total Cell Count: 313 and 404
[4]
  Population Apoptotic (%): 30% and 44%
  Population Fragmented Nuclei (%): 10% and 8%
  Population Healthy Nuclei (%): 73% and 78%
  Population Hoechst High Intensity Objects (%): 4% and 12%
  Population Membrane Permeable-Phenotype (%): 0%
  Population Mitochondria Different-Phenotype (%): 34% and 41%
  Population Mitotic Cells (%): 69% and 55%
  Population Normal (%): 95% and 87%
  Population Pyknosed Nuclei (%): 15% and 12%
  Population Tubulin-Different-Phenotype (%): 18% and 17%
  Total Cell Count: 441 and 318
[5]
  Population Apoptotic (%): 27% and 40%
  Population Fragmented Nuclei (%): 17% and 12%
  Population Healthy Nuclei (%): 72% and 80%
  Population Hoechst High Intensity Objects (%): 2% and 3%
  Population Membrane Permeable-Phenotype (%): 3% and 0%
  Population Mitochondria Different-Phenotype (%): 22% and 23%
  Population Mitotic Cells (%): 72% and 59%
  Population Normal (%): 97% and 96%
  Population Pyknosed Nuclei (%): 10% and 7%
  Population Tubulin-Different-Phenotype (%): 13% and 10%
  Total Cell Count: 600 and 605
[6]
  Population Apoptotic (%): 26% and 53%
  Population Fragmented Nuclei (%): 14%
  Population Healthy Nuclei (%): 77% and 79%
  Population Hoechst High Intensity Objects (%): 2% and 7%
  Population Membrane Permeable-Phenotype (%): 1% and 0%
  Population Mitochondria Different-Phenotype (%): 18% and 27%
  Population Mitotic Cells (%): 73% and 46%
  Population Normal (%): 97% and 92%
  Population Pyknosed Nuclei (%): 8% and 5%
  Population Tubulin-Different-Phenotype (%): 13% and 15%
  Total Cell Count: 711 and 480
